Rows were chosen to be rich in hits. Some 2% of all compounds tested hit in one or more screens of this group.
MLLE-PAM2 inh: inhibitors of microRNA-mediated deadenylation, human PABP1 MLLE binding | P11940 | GST-MLLE / FITC-PAM2 fluorescence polarization | inhibition, % at 20 µM | actives 0.36% (n = 360,000); in the data active = inhibition above about 35%, passing the limit was not always enough;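 also: plate controls were DMSO wells with GST-MLLE for no effect and wells lacking GST-MLLE protein for full effect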
Target sequence (P11940 whole entry, looked up): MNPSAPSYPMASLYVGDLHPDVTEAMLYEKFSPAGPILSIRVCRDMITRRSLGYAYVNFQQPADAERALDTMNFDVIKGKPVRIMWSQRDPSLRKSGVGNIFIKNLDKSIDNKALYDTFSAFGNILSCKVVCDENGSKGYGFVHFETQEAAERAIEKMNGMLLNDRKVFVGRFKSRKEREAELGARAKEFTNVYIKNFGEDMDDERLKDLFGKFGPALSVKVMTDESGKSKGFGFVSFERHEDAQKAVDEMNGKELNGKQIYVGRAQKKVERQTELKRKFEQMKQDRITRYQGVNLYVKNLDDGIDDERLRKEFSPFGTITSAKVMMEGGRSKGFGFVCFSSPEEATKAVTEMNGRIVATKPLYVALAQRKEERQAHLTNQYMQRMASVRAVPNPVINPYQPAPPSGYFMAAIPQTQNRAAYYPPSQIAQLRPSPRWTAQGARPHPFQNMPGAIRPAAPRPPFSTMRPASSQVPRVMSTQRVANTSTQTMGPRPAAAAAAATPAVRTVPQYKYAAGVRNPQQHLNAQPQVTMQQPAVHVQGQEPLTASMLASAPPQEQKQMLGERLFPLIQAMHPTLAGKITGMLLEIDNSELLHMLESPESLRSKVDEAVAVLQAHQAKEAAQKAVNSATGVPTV
PABP polyA inh: PABP-poly(A) binding inhibition. P11940. PABP-poly(A) RNA binding, fluorescence polarization. inhibition, % at 35 µM. actives 1% (n = 290,000);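 also: calls also rest on retests at 20 µM and on dose response follow-up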
DNA FID counter-1: counter-screen for HCV NS3 helicase inhibitors: DNA intercalator displacement; DNA fluorescent intercalator displacement, fluorescence; inhibition, % at 7.9 µM; actives 0.17% (n = 290,000); in the data active = inhibition above about 37%;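 also: 0% = vehicle and 100% = reference compound; higher means more ethidium bromide displaced from hairpin DNA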
HCV NS3 hel inh: HCV NS3 helicase inhibition. NS3 helicase DNA unwinding, Cy5 molecular beacon fluorescence. inhibition, % at 10.9 µM. actives 0.56% (n = 290,000). AID 1800;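 active = inhibition above the mean of all tested compounds plus 3 SD, set per campaign, cut at about 35% in these data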;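 also: 0% = DMSO wells and 100% = thioflavine S control wells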
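Control set: DMSO versus 110 µM thioflavine S; Material: NS3 helicase fragment of HCV; Measured by: Cy5 fluorescence at 0 and 60 min, beacon hairpin quenching; Read-out basis: percent inhibition from t60/t0 fluorescence ratio; Times: reaction time 60 min, 25 °C; Repeats: single replicate; Compound dosing: single dose, 10.9 µM nominal final, DMSO 0.8% final.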
core dimer inh: blocks dimerization of HCV core protein. inhibition, % at 5 µM. AID 1899. TR-FRET GST/Flag-core106 dimerization, 1536-well. actives 0.33% (n = 300,000);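 active = inhibition above the mean of all tested compounds plus 3 SD, set per screening campaign, cut at about 45% in these data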
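Assay system: GST-tagged and Flag-tagged HCV core protein residues 1-106 / Times: compound-protein-antibody incubation 4 h at 22.5 °C / Signal: time-resolved FRET, ex 340 nm, em 617 and 671 nm / Evaluation: % inhibition based on acceptor/donor emission ratio / Benchmarks: wells lacking GST-core106 and wells with excess unlabelled core106 / Repeats: singlicate, one well per compound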
eIF4H inh: inhibitors of RNA binding by human eIF4H; actives 0.94% (n = 290,000); Q15056; AID 2012; inhibition, % at 35 µM; eIF4H fluorescence polarization binding assay;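 also: calls also rest on retests at 20 µM and on dose response follow-up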
NS3 hel confirm: HCV NS3 helicase inhibition, confirmation assay; shares compounds with HCV NS3 hel inh; NS3 helicase DNA unwinding, Cy5 molecular beacon fluorescence; inhibition, % at 10.9 µM; actives 31% (n = 1,600);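 active = inhibition above the mean of all tested compounds plus 3 SD, cutoff set per campaign, cut at about 36% in these data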
DNA FID counter-2: counter-screen for HCV NS3 helicase inhibitors: DNA intercalator displacement. actives 4% (n = 1,600). shares compounds with HCV NS3 hel inh. inhibition, % at 7.9 µM. DNA fluorescent intercalator displacement, fluorescence; in the data active = inhibition above about 37%;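 also: 0% = vehicle and 100% = reference compound; higher means more displacement of ethidium bromide from the DNA hairpin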
* = called active by the depositor. Unless noted, no rule for the calls is given here.

Screening CCCCC(CCC(=O)O)(C(=O)OCC)c1csc(Nc2ccc(OCC)cc2)n1 (stereo unspecified) returned MLLE-PAM2 inh 9, PABP polyA inh -9, DNA FID counter-1 -43, HCV NS3 hel inh 85*, core dimer inh 10, eIF4H inh 1, NS3 hel confirm 58* and DNA FID counter-2 -28.
`CCCOC(=O)C1[C@H]2C(=O)N(Cc3ccco3)C[C@]23C=C[C@H]1O3` (stereo partly specified) gave MLLE-PAM2 inh 7, PABP polyA inh 1, DNA FID counter-1 -43, HCV NS3 hel inh 40*, core dimer inh 11, eIF4H inh 5, NS3 hel confirm -6 and DNA FID counter-2 -8.
Screening O=C(CSc1nnc(COc2ccccc2)o1)N1CCCCC1 returned MLLE-PAM2 inh 3, PABP polyA inh 5, DNA FID counter-1 -24, HCV NS3 hel inh 7, core dimer inh -11 and eIF4H inh -4.
For Cc1ccc(OCC(=O)Nc2nnc(S(=O)(=O)N3CCC(C)CC3)s2)cc1 the results were MLLE-PAM2 inh -28, PABP polyA inh 6, DNA FID counter-1 -34, HCV NS3 hel inh 36*, core dimer inh 36, eIF4H inh 63*, NS3 hel confirm -16 and DNA FID counter-2 -6.
CC(C)NC(=O)c1cc(-c2ccc(Br)cc2)on1 was read as MLLE-PAM2 inh -18, PABP polyA inh 4, DNA FID counter-1 -7, HCV NS3 hel inh 5, core dimer inh -1 and eIF4H inh 3.
Screening Cn1c(SCC(=O)c2ccc(O)c(O)c2)nnc1-c1ccccc1 returned MLLE-PAM2 inh 9, PABP polyA inh 17, DNA FID counter-1 -17, HCV NS3 hel inh 4 and eIF4H inh 3.
For COc1cccc(NC(=O)CN(C)C(=O)c2cc(-c3ccco3)nc3ccccc23)c1 the results were MLLE-PAM2 inh -13 and core dimer inh 18.
`O=C(O)CC(c1cccc2ccccc12)n1cccc1` (stereo unspecified) gave MLLE-PAM2 inh -3, PABP polyA inh 11, DNA FID counter-1 -36, HCV NS3 hel inh 67*, core dimer inh -4, eIF4H inh 21, NS3 hel confirm -20 and DNA FID counter-2 1.
For N#Cc1c(-c2ccccc2)[nH]c(=S)[nH]c1=O the results were MLLE-PAM2 inh 28, PABP polyA inh 16, DNA FID counter-1 -3, HCV NS3 hel inh 5, core dimer inh 7 and eIF4H inh -4.
Screening Cc1ccc(CC2CC(=O)N(c3ccc(C)cc3)C2=O)cc1 (stereo unspecified) returned MLLE-PAM2 inh 1, PABP polyA inh 2, DNA FID counter-1 -11, HCV NS3 hel inh 0, core dimer inh -1 and eIF4H inh 12.
Screening CC(=O)NC(c1ccc(Cl)cc1Cl)c1ccc2cccnc2c1O (stereo unspecified) returned MLLE-PAM2 inh 12, PABP polyA inh -4, DNA FID counter-1 -26, HCV NS3 hel inh 36*, eIF4H inh 8, NS3 hel confirm 13 and DNA FID counter-2 -16.
Screening CCCc1cc(=O)oc2cc(OCC(=O)NC(Cc3c[nH]c4ccc(O)cc34)C(=O)O)c(Cl)cc12 (stereo unspecified) returned MLLE-PAM2 inh -13, PABP polyA inh 20*, DNA FID counter-1 -13, HCV NS3 hel inh 53*, core dimer inh -6, eIF4H inh 52*, NS3 hel confirm -19 and DNA FID counter-2 -12.
`O=C(CN1C(=O)NC2(CCOc3ccccc32)C1=O)NCC(F)(F)F` (stereo unspecified) gave MLLE-PAM2 inh 4, PABP polyA inh 0, DNA FID counter-1 0, HCV NS3 hel inh -8, core dimer inh -1 and eIF4H inh -3.
`COc1ccc(-n2nc3ccc(NS(C)(=O)=O)cc3n2)cc1Cl` gave MLLE-PAM2 inh -1, PABP polyA inh 9, DNA FID counter-1 -2, HCV NS3 hel inh -3, core dimer inh -12 and eIF4H inh -2.
For O=C1NC(=O)/C(=C\c2ccccc2Oc2ccc(F)c(F)c2)S1 the results were MLLE-PAM2 inh 5, PABP polyA inh 0, DNA FID counter-1 -9, HCV NS3 hel inh 55*, core dimer inh 18, eIF4H inh 4, NS3 hel confirm 26 and DNA FID counter-2 -1.
Screening CCOC(=O)C1=NN(C(=O)c2ccccc2)C(O)(c2ccc(C)cc2)C1 (stereo unspecified) returned MLLE-PAM2 inh 0, PABP polyA inh -11, DNA FID counter-1 -19, HCV NS3 hel inh 44*, core dimer inh -3, eIF4H inh 17, NS3 hel confirm -9 and DNA FID counter-2 -8.
`O=C(C=Cc1ccc2c(c1)OCO2)c1ccccc1` gave MLLE-PAM2 inh 4.
`COC(=O)CCC(=O)OC1(C)C(=O)C=C2C=C(C3CC3)N(c3cccc(C#N)c3)C=C2C1=O` (stereo unspecified) gave MLLE-PAM2 inh 5, PABP polyA inh inconclusive, core dimer inh -10 and eIF4H inh inconclusive.
Screening COc1ccc(/C=C2\SC(=S)N(NS(=O)(=O)c3ccc(C)cc3)C2=O)c(OC)c1 returned MLLE-PAM2 inh -20, PABP polyA inh 4, DNA FID counter-1 -17, HCV NS3 hel inh 111*, core dimer inh 2, eIF4H inh 0, NS3 hel confirm 80* and DNA FID counter-2 -26.
Screening CCOc1ccc(-c2c(C(=O)N/N=C/c3cccnc3)nnn2-c2nonc2N)cc1 returned MLLE-PAM2 inh -6, PABP polyA inh 0, DNA FID counter-1 -32, HCV NS3 hel inh -4, core dimer inh 3 and eIF4H inh 15.
`O=c1[nH]n2c(=O)c3c([nH]c2c1N=Nc1cccc(C(F)(F)F)c1)CCCC3` gave MLLE-PAM2 inh 18, PABP polyA inh 13, DNA FID counter-1 -9, HCV NS3 hel inh 64*, core dimer inh -1, eIF4H inh -3, NS3 hel confirm 79* and DNA FID counter-2 20.
`Cc1ccc(-c2csc(N/N=C/c3ccco3)n2)cc1` gave MLLE-PAM2 inh 29, PABP polyA inh -5, DNA FID counter-1 -7, HCV NS3 hel inh 46*, core dimer inh 2, eIF4H inh 1, NS3 hel confirm -11 and DNA FID counter-2 13.
`Clc1ccc(-c2nnc(CSc3nnc(-c4cccs4)n3Cc3ccccc3)o2)cc1` gave MLLE-PAM2 inh -1, PABP polyA inh -10, DNA FID counter-1 -28, HCV NS3 hel inh -14, core dimer inh 19 and eIF4H inh -5.
`CN(C(=O)CSc1nnc(N)s1)C1CCCCC1` gave MLLE-PAM2 inh 26, PABP polyA inh -4, DNA FID counter-1 -6, HCV NS3 hel inh 37*, core dimer inh -20, eIF4H inh -9, NS3 hel confirm -7 and DNA FID counter-2 8.
